Substitutions are numbered along the chain they refer to. Calls of active or inactive are those of the source. No cut-off for these calls is given here.
Columns and labels:
[1] = tested on: T1, Leishmania donovani [F270L]; experiment: Inhibition of recombinant drug-resistant Leishmania donovani LdDR50 topoisomerase 1b wild type small subunit and large subunit F270L mutant-mediated relaxation of supercoiled pBluescript SK(+) DNA at up to 50 uM after 30 mins using ethidium bromide staining
T1 sequence (whole entry): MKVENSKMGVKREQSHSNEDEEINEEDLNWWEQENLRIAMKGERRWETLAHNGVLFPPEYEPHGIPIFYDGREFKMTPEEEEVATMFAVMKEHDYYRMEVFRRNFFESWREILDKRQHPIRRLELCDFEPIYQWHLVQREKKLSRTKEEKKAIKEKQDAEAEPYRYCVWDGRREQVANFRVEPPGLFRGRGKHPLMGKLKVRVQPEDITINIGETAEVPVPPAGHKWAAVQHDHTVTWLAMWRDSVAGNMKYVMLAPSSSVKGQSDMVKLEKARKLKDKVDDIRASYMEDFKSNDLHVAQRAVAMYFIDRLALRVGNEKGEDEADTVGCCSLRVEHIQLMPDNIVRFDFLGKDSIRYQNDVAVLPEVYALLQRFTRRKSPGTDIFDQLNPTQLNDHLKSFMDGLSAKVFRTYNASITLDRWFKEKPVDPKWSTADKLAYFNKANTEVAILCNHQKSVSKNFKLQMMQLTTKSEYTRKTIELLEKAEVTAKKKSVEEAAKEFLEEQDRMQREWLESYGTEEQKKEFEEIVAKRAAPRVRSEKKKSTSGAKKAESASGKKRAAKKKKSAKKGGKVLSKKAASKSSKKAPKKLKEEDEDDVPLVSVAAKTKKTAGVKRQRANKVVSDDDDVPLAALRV
Procedure, shortened: (§1)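 Reconstituted recombinant enzyme (30 fmol) with 90 fmol supercoiled pBluescript SK(+) DNA (3:1 DNA:enzyme), 30 min at 37°C with DIM (1–50 μM for fully mutant enzyme; 10 μM for single-site mutants); 4% DMSO vehicle control. Products on 1% agarose, ethidium bromide (0.5 μg/ml) stained; supercoiled monomer band quantified.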

Leishmania donovani = experiment: Antimicrobial activity against wild type Leishmania donovani AG83 assessed as inhibition of parasite growth after 24 hrs by MTT assay; assay type: functional, organism-based
Procedure, shortened: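 WT L. donovani promastigotes were harvested in exponential phase and seeded at 2 × 10^6 cells per well. They were exposed to DIM at 1, 5, 10, 15 and 20 μM, washed in PBS, and given MTT (10 μg/ml) for 4 h. Acidified isopropanol stop was followed by A570. Growth was expressed as % of the OD of untreated WT, from three experiments.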

[2] = tested on: T2, Leishmania donovani [F270L,K430N]; experiment: Inhibition of recombinant drug-resistant Leishmania donovani LdDR50 topoisomerase 1b wild type small subunit and large subunit F270L, K430N mutant-mediated relaxation of supercoiled pBluescript SK(+) DNA at up to 50 uM after 30 mins using ethidium bromide staining; procedure, shortened: as §1
T2 sequence (whole entry): T1 sequence (whole entry) with K430N

SMILES: c1ccc2c(Cc3c[nH]c4ccccc34)c[nH]c2c1 [ARUNDINE]
- inhibition [1]: inactive
- inhibition (Leishmania donovani): Dose-dependent effect
- IC50 (Leishmania donovani; AG83, 24 h): 1.25 µM
- inhibition [2]: inactive
